Compound activity as filed in PubChem.
TMEM16A act – mouse TMEM16A channel activation, primary screen. Q8BHY3. HEK293 TMEM16A/YFP-H148Q/I152L, iodide quench fluorescence; active compounds read low. B-score at 10 µM. 0.3% of 340,000 active. AID 623877;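 active means fluorescence-ratio B-score plate-corrected deviation score at least 3 library SD below zero, with starting fluorescence score within 5 deviations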;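 further: channel opened by trigger with iodide after compound preincubation; score built on the fluorescence ratio of max minus min over baseline; more negative score means more quench and so TMEM16A activation or potentiation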
Target sequence (Q8BHY3 whole entry, looked up): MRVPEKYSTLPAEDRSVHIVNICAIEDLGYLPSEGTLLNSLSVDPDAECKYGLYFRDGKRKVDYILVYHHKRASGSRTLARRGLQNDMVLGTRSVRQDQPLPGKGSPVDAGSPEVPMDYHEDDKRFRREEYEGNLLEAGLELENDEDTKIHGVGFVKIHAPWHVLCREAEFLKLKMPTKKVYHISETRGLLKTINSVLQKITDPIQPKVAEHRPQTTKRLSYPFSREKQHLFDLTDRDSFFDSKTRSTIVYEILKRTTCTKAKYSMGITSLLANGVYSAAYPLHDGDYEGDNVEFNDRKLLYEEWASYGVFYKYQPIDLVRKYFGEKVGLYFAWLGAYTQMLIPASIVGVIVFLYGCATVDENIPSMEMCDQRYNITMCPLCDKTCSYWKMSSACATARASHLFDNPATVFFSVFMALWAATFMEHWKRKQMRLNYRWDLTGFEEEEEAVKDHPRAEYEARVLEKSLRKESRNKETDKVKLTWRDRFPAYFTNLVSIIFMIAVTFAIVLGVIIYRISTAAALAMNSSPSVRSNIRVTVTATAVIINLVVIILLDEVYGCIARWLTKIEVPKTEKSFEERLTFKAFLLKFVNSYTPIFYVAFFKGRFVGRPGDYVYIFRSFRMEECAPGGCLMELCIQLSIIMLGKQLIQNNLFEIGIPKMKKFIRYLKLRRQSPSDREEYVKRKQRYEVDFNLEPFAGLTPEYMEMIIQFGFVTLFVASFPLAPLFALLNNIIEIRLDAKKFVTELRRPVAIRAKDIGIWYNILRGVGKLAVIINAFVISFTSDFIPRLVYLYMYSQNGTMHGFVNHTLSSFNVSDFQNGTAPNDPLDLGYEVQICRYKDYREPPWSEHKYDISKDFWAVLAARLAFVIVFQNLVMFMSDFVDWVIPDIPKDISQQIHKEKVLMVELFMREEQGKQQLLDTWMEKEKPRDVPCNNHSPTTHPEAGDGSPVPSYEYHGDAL
Beta cell apopt – beta cell apoptosis inhibition; INS-1E cytokine-induced death, ATP luminescence, 48 h; percent of positive-control rescue, neutral wells zero; protection from apoptosis, % (no concentration beside the values); 0.8% of 300,000 active; AID 435005;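 active means Every replicate reaches about 75%, or at least half do and their mean reaches it too, limit read from the data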;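 further: 0% = cytokine-treated negative control wells and 100% = positive control rescue; higher means more ATP so stronger rescue from cytokine killing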
MC4R antag cAMP – blocks human MC4R cAMP signaling | P32245 | MC4R-expressing cells, MTII-stimulated cAMP, LANCE TR-FRET | inhibition, % at 6.5 µM | 0.48% of 360,000 active;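 active means inhibition above its plate's cutoff, the mean of tested wells on that plate plus 3 SD, cut at about 29% in these data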;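 further: 0% = Melanotan II alone and 100% = Melanotan II plus saturating MCL0020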
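system = U2OS cells with stable human MC4R expression | also added = Melanotan II challenge after compound preincubation | dosing = one concentration, 6.5 µM nominal | incubation = compound 30 min, challenge 1 h, detection 1 h | measured by = TR-FRET with Eu-cAMP and labeled anti-cAMP, 671 nm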
CSC inhib – cancer stem cell inhibition | cancer stem cell-like cells viability, luminescence | inhibition, % at 7.5 µM | 1.1% of 300,000 active; in the data active means inhibition above about 75%; tested in HMLE shEcad cells
MC4R ag barr – human MC4R agonism via beta-arrestin | P32245 | U2OS MC4R beta-arrestin complementation, luminescence; percent of melanotan II response, DMSO zero | activation, % at 8.9 µM | 0.98% of 360,000 active;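 active means activation above a per-plate cutoff, the mean activation of sample wells on that plate plus 3 SD, cut at about 8% in these data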
ANO1 block – blocks the mouse calcium-activated chloride channel TMEM16A; HEK293 TMEM16A/YFP iodide influx fluorescence, ionomycin; Q8BHY3; normalized B-score (activity score, 25-100; higher = stronger inhibition) at 10 µM; 1.2% of 310,000 active; AID 588511;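 active means ratio plate-corrected score three or more library SD toward inhibition, starting fluorescence score within five deviations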;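 further: score derived from kinetic fluorescence span divided by baseline fluorescence per well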
U2OS cAMP counter – U2OS forskolin cAMP inhibition counter-screen; parental U2OS, LANCE TR-FRET; inhibition, % at 6.5 µM; 26% of 1,600 active; shares compounds with MC4R antag cAMP;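 active means mean inhibition over triplicates above the low-control well mean plus 3 SD, set per campaign, cut at about 13% in these data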;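 further: signal is single emission at 671 nm which falls as cellular cAMP rises; 0% = forskolin-stimulated wells and 100% = buffer without forskolin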
MC4R cAMP antag – human MC4R cAMP antagonism confirmation. shares compounds with MC4R antag cAMP. MC4R-expressing cells, MTII-stimulated cAMP, TR-FRET. inhibition, % at 6.5 µM. 27% of 1,600 active. AID 602195; in the data active means inhibition above about 29%;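 further: 0% = agonist stimulated wells alone and 100% = agonist stimulated wells plus saturating reference antagonist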
An asterisk follows results filed as active. In the library only some 3.8% were active in any assay of this set; here they are far more common.

For O=C(Nc1ccc(F)cc1)C1CCCN(S(=O)(=O)c2cccc3nonc23)C1 (stereo unspecified) the results were TMEM16A act inactive, Beta cell apopt 2, MC4R antag cAMP 32*, CSC inhib 10, MC4R ag barr 1, ANO1 block inactive, U2OS cAMP counter 0 and MC4R cAMP antag 8.
`N#C/C(=C\c1ccc(OC(F)F)cc1)C(=O)N1CCCCC1` gave TMEM16A act inactive, Beta cell apopt -5, MC4R antag cAMP 32*, CSC inhib -5, MC4R ag barr 0, ANO1 block inactive, U2OS cAMP counter -4 and MC4R cAMP antag -6.
For COC(=O)c1sc2ncccc2c1OCc1cccc(Cl)c1 the results were TMEM16A act inactive, Beta cell apopt -3, MC4R antag cAMP 3, CSC inhib -2, MC4R ag barr 2 and ANO1 block inactive.
O=C(COC(=O)CNC(=O)c1ccc2c(c1)OCO2)Nc1ncc(Cl)cc1Cl was read as TMEM16A act inactive, Beta cell apopt -3, MC4R antag cAMP 30*, CSC inhib -7, MC4R ag barr -2, ANO1 block inactive, U2OS cAMP counter 14* and MC4R cAMP antag 23.
Screening Cc1ccc(-n2nc3ccc(NC(=S)NC(=O)/C=C/c4ccco4)cc3n2)cc1 returned TMEM16A act inactive, Beta cell apopt 4, MC4R antag cAMP 41*, CSC inhib 16, MC4R ag barr 2, ANO1 block inactive, U2OS cAMP counter 5 and MC4R cAMP antag 26.
For COc1cc(S(=O)(=O)n2ccc(C)n2)ccc1Cl the results were TMEM16A act inactive, Beta cell apopt -6, MC4R antag cAMP 29*, CSC inhib -6, MC4R ag barr 0, ANO1 block inactive, U2OS cAMP counter 1 and MC4R cAMP antag -7.
Screening COc1cc2cc[n+](Cc3ccc([N+](=O)[O-])cc3)cc2cc1OC returned TMEM16A act inactive, Beta cell apopt -8, MC4R antag cAMP 0, CSC inhib -15, MC4R ag barr 1 and ANO1 block inactive.
For Cc1ccccc1OCC(=O)Nc1sc(C(=O)Nc2cccc(C)c2C)c(C)c1C#N the results were TMEM16A act inactive, Beta cell apopt 1, MC4R antag cAMP 105*, CSC inhib -3, MC4R ag barr 0, ANO1 block inactive, U2OS cAMP counter 2 and MC4R cAMP antag -3.
`CCS(=O)(=O)c1ccc2oc(Nc3cccc(OC)c3)nc2c1` gave TMEM16A act inactive, Beta cell apopt 7, MC4R antag cAMP 31*, MC4R ag barr 1, ANO1 block inactive, U2OS cAMP counter 1 and MC4R cAMP antag -9.
For Cc1ccc(NC(=O)CN(C)S(=O)(=O)c2cccs2)cc1C the results were TMEM16A act inactive, Beta cell apopt -8, MC4R antag cAMP 2, CSC inhib -6, MC4R ag barr -1 and ANO1 block inactive.
Screening Cc1ccc2nc3n(c(=O)c2c1)-c1cc2ccccc2cc1C(=O)NC3CC(C)C (stereo unspecified) returned MC4R antag cAMP 8 and MC4R ag barr 1.
`O=C(NC(Nc1nc2ccc([N+](=O)[O-])cc2s1)(C(F)(F)F)C(F)(F)F)c1ccccc1Cl` gave TMEM16A act inactive, Beta cell apopt 109*, MC4R antag cAMP 33*, CSC inhib 98*, MC4R ag barr 1, ANO1 block 100*, U2OS cAMP counter 6 and MC4R cAMP antag 18.
COc1ccc2cc(S(=O)(=O)NCc3cccnc3)ccc2c1 was read as TMEM16A act inactive, Beta cell apopt 11, MC4R antag cAMP 12, CSC inhib -1, MC4R ag barr 0 and ANO1 block inactive.
For Cc1ccc(NC(=S)Nc2cccc(-c3n[nH]c(=S)o3)c2)cc1 the results were TMEM16A act inactive, Beta cell apopt -3, MC4R antag cAMP 37*, CSC inhib -13, MC4R ag barr -3, ANO1 block inactive, U2OS cAMP counter 11 and MC4R cAMP antag 13.
Cc1cccc(NC(=O)CN2C(=O)S/C(=C\c3ccc(O)c([N+](=O)[O-])c3)C2=O)c1 was read as TMEM16A act inactive, MC4R antag cAMP 0, CSC inhib -29, MC4R ag barr -3 and ANO1 block inactive.
`CCc1nc(N)nc(N)c1-c1ccc(N(C)Cc2ccccc2)c([N+](=O)[O-])c1` gave TMEM16A act inactive, MC4R antag cAMP -10 and MC4R ag barr -2.
`CC(=O)c1ccc(-n2c(CCC(=O)O)ccc2-c2ccc(C)cc2)cc1` gave TMEM16A act inactive, MC4R antag cAMP 30*, CSC inhib -5, MC4R ag barr -1, ANO1 block inactive, U2OS cAMP counter 1 and MC4R cAMP antag 16.
Screening COc1ccc(-n2nnnc2S(=O)(=O)CC(=O)N2CCCCC2)cc1 returned TMEM16A act inactive, Beta cell apopt 4, MC4R antag cAMP 39*, CSC inhib 39, MC4R ag barr -1, ANO1 block inactive, U2OS cAMP counter 6 and MC4R cAMP antag 51*.
For COc1ccc(NC(=O)N2CCN(c3nc4ccccc4n3C(C)C)CC2)cc1 the results were TMEM16A act inactive, Beta cell apopt 5, MC4R antag cAMP 30*, CSC inhib -7, MC4R ag barr 3, ANO1 block inactive, U2OS cAMP counter 1 and MC4R cAMP antag 2.
`CC(=O)Oc1ccc(C23c4ccccc4C2(OC(C)=O)c2cc(OC(C)=O)ccc23)cc1` (stereo unspecified) gave TMEM16A act inactive, MC4R antag cAMP -2 and MC4R ag barr 1.
`COc1cccc(NC(=O)C2CCN(C(=O)[C@@H]3Cc4ccccc4CN3C(=O)OC(C)(C)C)CC2)c1` gave TMEM16A act inactive, Beta cell apopt 2, MC4R antag cAMP 7, CSC inhib 13, MC4R ag barr 1 and ANO1 block inactive.
Screening O=C(c1cc(-c2cccc(O)c2)on1)N1CCCC1 returned TMEM16A act inactive, Beta cell apopt 10, MC4R antag cAMP 31*, CSC inhib 2, MC4R ag barr -1, ANO1 block inactive, U2OS cAMP counter 0 and MC4R cAMP antag 1.
Screening CC(=O)c1c(C)[nH]c(C(=O)Nc2nc(-c3ccc(Cl)cc3)cs2)c1C returned TMEM16A act inactive, Beta cell apopt 19, MC4R antag cAMP -2, CSC inhib 55, MC4R ag barr 1 and ANO1 block inactive.
For CC(OC(=O)c1ccc(S(C)(=O)=O)c([N+](=O)[O-])c1)C(=O)NC1C2CC3CC(C2)CC1C3 (stereo unspecified) the results were MC4R antag cAMP 29*, MC4R ag barr -2, U2OS cAMP counter 8 and MC4R cAMP antag 21.
`COc1ccc(OC)c(/C=C/C(=O)N2CCN(S(=O)(=O)c3ccc(C)cc3C)CC2)c1` gave TMEM16A act inactive, MC4R antag cAMP 11 and MC4R ag barr 2.
Cc1nc(=O)c(-c2ccccc2)c(C)n1-c1ccccc1 was read as TMEM16A act inactive, MC4R antag cAMP 31*, CSC inhib -12, MC4R ag barr 2, ANO1 block inactive, U2OS cAMP counter -6 and MC4R cAMP antag -3.
